Test results from publication PMC12521504 (Communications Biology, 2025).
Read-outs that look alike come from different tables or passages of the source.

Assays:
N-domain of mACE = target: T1, N-domain of mACE (Mus musculus, UniProt P09470); assay: ACE N-domain specific enzymatic assay with Abz-SDK; type: biochemical
T1 sequence (P09470 35-1312): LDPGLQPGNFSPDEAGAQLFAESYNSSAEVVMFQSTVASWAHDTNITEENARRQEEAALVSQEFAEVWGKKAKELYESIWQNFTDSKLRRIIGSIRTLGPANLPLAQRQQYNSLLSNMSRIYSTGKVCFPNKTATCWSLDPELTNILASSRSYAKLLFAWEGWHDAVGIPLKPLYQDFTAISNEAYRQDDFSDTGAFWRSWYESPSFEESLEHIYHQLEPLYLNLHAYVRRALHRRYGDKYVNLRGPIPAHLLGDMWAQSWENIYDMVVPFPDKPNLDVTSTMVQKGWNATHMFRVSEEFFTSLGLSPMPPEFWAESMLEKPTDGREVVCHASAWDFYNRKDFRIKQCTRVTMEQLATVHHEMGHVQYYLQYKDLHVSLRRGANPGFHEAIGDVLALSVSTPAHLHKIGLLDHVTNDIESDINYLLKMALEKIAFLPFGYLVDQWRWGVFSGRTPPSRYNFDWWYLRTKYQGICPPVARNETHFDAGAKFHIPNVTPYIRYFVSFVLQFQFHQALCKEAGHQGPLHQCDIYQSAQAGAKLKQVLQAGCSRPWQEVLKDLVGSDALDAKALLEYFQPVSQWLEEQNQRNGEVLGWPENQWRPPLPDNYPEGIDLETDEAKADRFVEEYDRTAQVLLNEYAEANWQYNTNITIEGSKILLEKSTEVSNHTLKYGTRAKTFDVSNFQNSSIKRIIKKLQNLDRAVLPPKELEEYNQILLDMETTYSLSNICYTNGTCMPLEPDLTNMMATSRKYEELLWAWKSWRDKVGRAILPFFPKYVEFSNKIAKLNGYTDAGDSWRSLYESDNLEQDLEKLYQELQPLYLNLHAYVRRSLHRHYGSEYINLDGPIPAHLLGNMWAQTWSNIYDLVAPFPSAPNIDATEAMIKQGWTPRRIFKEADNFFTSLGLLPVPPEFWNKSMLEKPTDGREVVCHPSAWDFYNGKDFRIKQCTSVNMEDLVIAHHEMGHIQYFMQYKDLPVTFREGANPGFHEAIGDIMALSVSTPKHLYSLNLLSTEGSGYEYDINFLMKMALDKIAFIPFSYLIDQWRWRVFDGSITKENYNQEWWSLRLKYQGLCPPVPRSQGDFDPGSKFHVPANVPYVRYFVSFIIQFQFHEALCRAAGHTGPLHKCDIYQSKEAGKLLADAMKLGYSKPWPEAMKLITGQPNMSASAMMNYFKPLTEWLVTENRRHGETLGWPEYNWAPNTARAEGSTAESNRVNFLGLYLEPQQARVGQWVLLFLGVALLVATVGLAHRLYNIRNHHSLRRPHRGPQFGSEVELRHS

mouse ACE (mACE) [1] = target: T2, mouse ACE (mACE) (Mus musculus, UniProt P09470); assay: Fluorescence-based ACE enzymatic assay with Mca-[…]; type: biochemical
T2 sequence (P09470 35-1312): T1 sequence (P09470 35-1312)

mouse ACE (mACE) [2] = target: T2, mouse ACE (mACE); assay: Secondary LC-MS/MS ACE inhibition assay; type: biochemical
male ICR-CD1 mice [3] = assay: Hot plate assay; type: in vivo, mouse; settings: 15 min
Procedure, shortened: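 Male ICR-CD1 mice, 8 weeks old (n = 6–15/group), received compound i.c.v. (10 µl, 100 µg/mouse) under isoflurane, alone or with MERF (50 µg/mouse). Mice were placed on a glass platform preheated to 55 °C. Latency to shake, lick or lift the hind paw, or to jump, was timed at set points, with a 60 s cut-off. Results are %MPE = (Test−Baseline)/(60−Baseline) × 100.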

[4] = tested on: extracellular MERF, Met-enkephalin and Leu-enkephalin levels; type: cell-based, mouse; settings: thiorphan 10 μM, raloxifene 500 μM
male ICR-CD1 mice [5] = assay: Tail-flick assay; type: in vivo, mouse; settings: for %MPE (group mean): 15 min
Procedure, shortened: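 Radiant-heat tail-flick in 8-week male ICR-CD1 mice (n = 6–15/group). Beam was calibrated to a 2–4 s baseline, tail tip placed 20–30 mm from the source, cut-off 10 s. Compound was given i.c.v. under isoflurane at 100 µg/mouse (also 75 µg/mouse), alone or with MERF (50 µg/mouse). […] Results are %MPE relative to pre-treatment baseline.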

C-domain of mACE = target: T3, C-domain of mACE (Mus musculus, UniProt P09470); assay: ACE C-domain specific enzymatic assay with Abz-LFK; type: biochemical
T3 sequence (P09470 35-1312): T1 sequence (P09470 35-1312)

male ICR-CD1 mice [6] = assay: Acetic acid induced writhing test; type: in vivo, mouse; settings: for effect of naloxone on analgesia of systemic (i.p.) compound: naloxone 5 mg/kg s.c.
male ICR-CD1 mice [7] = assay: Formalin induced paw licking/lifting test; type: in vivo, mouse; settings: 2% formalin
[8] = compound 100 μg/mouse + MERF i.c.v.
[9] = compound 100 μg/mouse i.c.v. alone
[10] = compound 100 μg/mouse + MERF 50 μg/mouse i.c.v.
[11] = 100 µg/animal i.c.v., 1% acetic acid i.p., 30 min
[12] = 100 µg/animal i.c.v. + naloxone 5 mg/kg s.c.
[13] = 100 µg/animal i.c.v., late phase

With `O=C(O)CNC(=O)C(CS)Cc1ccccc1` (stereo not shown) [Thiorphan, thiorphan] the IC50 (N-domain of mACE) was 1.3 ± 0.08 µM, the Ki (N-domain of mACE) was 0.71 ± 0.045 µM and the IC50 (mouse ACE (mACE) [1]) was 2.36 ± 0.42 µM. The IC50 (mouse ACE (mACE) [2]) was 3.51 ± 0.37 µM, the “%MPE (group mean)” value (male ICR-CD1 mice [3]; [8]) was 36.48% and the “%MPE (group mean)” value (male ICR-CD1 mice [3]; [9]) was 13.83%. For the same molecule, the “effect on Met- and Leu-enkephalin levels” value [4] was “affected the levels of Met- and Leu-enkephalins”, the “%MPE (group mean)” value (male ICR-CD1 mice [5]; [10]) was 40.32% and the “%MPE (group mean)” value (male ICR-CD1 mice [5]; [9]) was 22.45%. For the same molecule, the IC50 (C-domain of mACE) was 0.77 ± 0.046 µM, the Ki (C-domain of mACE) was 0.17 ± 0.01 µM and the C/N selectivity factor (C-domain of mACE; N-domain versus C-domain) was 4.2.

In the case of `C=CCN1CC[C@]23c4c5ccc(O)c4O[C@H]2C(=O)CC[C@@]3(O)[C@H]1C5` [Naloxone, naloxone], the “analgesia of naloxone itself” value (male ICR-CD1 mice [5]; 5 mg/kg s.c.) is reported as “unable to induce analgesia”.

For Met-enkephalin-Arg-Phe [MERF], the “%MPE (group mean)” value (male ICR-CD1 mice [5]; MERF 50 μg/mouse i.c.v. alone) was 6.27%.

With `O=C(c1ccc(OCCN2CCCCC2)cc1)c1c(-c2ccc(O)cc2)sc2cc(O)ccc12` [Raloxifene, raloxifene] the “writhings (group mean)” value (male ICR-CD1 mice [6]; 100 µg/animal i.c.v. + naloxone 5 mg/kg s.c., 1% acetic acid) was 78.75, the “writhings (group mean)” value (male ICR-CD1 mice [6]; [11]) was 51.8 and the “effect of naloxone on analgesia of systemic (i.p.) compound” value (male ICR-CD1 mice [6]) was “naloxone failed to reverse the analgesic effect”. It also gave a Ki (N-domain of mACE) of 180 µM, an IC50 (N-domain of mACE; read-out: IC50 N-domain, 40 µM Abz-SDK(Dnp)P-OH, 35 nM mACE) of 320 µM and an IC50 (mouse ACE (mACE) [1]) of 102 ± 13.2 µM. The “%MPE (group mean)” value (male ICR-CD1 mice [3]; [8]) was 25.89%, the “%MPE (group mean)” value (male ICR-CD1 mice [3]; [9]) was 5.52% and the “%MPE (group mean)” value (male ICR-CD1 mice [5]; [10]) was 34.28%. For the same molecule, the “%MPE (group mean)” value (male ICR-CD1 mice [5]; [9]) was 13.33%, the IC50 (C-domain of mACE) was 140 µM and the Ki (C-domain of mACE) was 30 µM. The “paw licking/lifting duration, Phase I” value (male ICR-CD1 mice [7]; [12]) was 69.75 s, the “paw licking/lifting duration, Phase II” value (male ICR-CD1 mice [7]; [12]) was 9.25 s and the “paw licking/lifting duration, Phase I” value (male ICR-CD1 mice [7]; 100 µg/animal i.c.v., 0–5 min) was 10 s. For the same molecule, the “paw licking/lifting duration, Phase II” value (male ICR-CD1 mice [7]; [13]) was 2 s.

In the case of `O=C(O)c1nn(Cc2ccc(Cl)cc2Cl)c2ccccc12` [Lonidamine, lonidamine], the “confirmation of HTS findings in dose-response studies” value (mouse ACE (mACE) [1]) is reported as “did not confirm the HTS findings”.

With `C[C@H](CS)C(=O)N1CCC[C@H]1C(=O)O` [Captopril, captopril] the “writhings (group mean)” value (male ICR-CD1 mice [6]; [11]) was 48, the “writhings (group mean)” value (male ICR-CD1 mice [6]; 50 mg/kg i.p., 1% acetic acid) was 57.66 and the “effect of naloxone on analgesia of systemic (i.p.) compound” value (male ICR-CD1 mice [6]) was “reversed by systemic naloxone”. The “%MPE (group mean)” value (male ICR-CD1 mice [3]; [8]) was 51.30%, the “%MPE (group mean)” value (male ICR-CD1 mice [3]; [9]) was 10.32% and the “%MPE (group mean)” value (male ICR-CD1 mice [5]; [10]) was 68.31%. For the same molecule, the “%MPE (group mean)” value (male ICR-CD1 mice [5]; [9]) was 21.68%, the “paw licking/lifting duration, Phase I” value (male ICR-CD1 mice [7]; [12]) was 73.5 s and the “paw licking/lifting duration, Phase II” value (male ICR-CD1 mice [7]; [12]) was 16.25 s. For the same molecule, the “paw licking/lifting duration, Phase I” value (male ICR-CD1 mice [7]; 100 µg/animal i.c.v., 0–5 min) was 16.5 s and the “paw licking/lifting duration, Phase II” value (male ICR-CD1 mice [7]; [13]) was 15 s.

With `Cl.O=C(O)C1CCCN(CCC=C(c2ccccc2)c2ccccc2)C1` (stereo not shown) [SKF 89976A hydrochloride] the “confirmation of HTS findings in dose-response studies” value (mouse ACE (mACE) [1]) was “did not confirm the HTS findings”.
